Results taken from ChEMBL document CHEMBL2321753, “Synthesis and biological evaluation of radioiodinated quinacrine-based derivatives for SPECT imaging of Aβ plaques” (Eur J Med Chem, 2013).

What was measured:
Heart [1] = test: Biodistribution in ddY mouse heart at 0.1 to 0.4 uCi, iv after 60 mins by gamma counting; assay type: ADME, organism-based; conditions: in vivo, 1 h
How it was run: (§1)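 [125I]ligand (0.1–0.4 µCi) in 100 µL PBS (pH 7.4) containing 30 µL DMSO, injected into the tail vein of ddY mice (5 weeks, 22–25 g). Mice sacrificed at 2, 10, 30 and 60 min. Organs removed, weighed and gamma-counted. Values are % injected dose per gram, except stomach as % dose per organ. Mean (SD) of 3–6 mice per time point.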

Pancreas [2] = test: Biodistribution in ddY mouse pancreas at 0.1 to 0.4 uCi, iv after 60 mins by gamma counting; assay type: ADME, organism-based; conditions: in vivo, 1 h; how it was run: as §1
Stomach [3] = test: Biodistribution in ddY mouse stomach assessed per organ at 0.1 to 0.4 uCi, iv after 60 mins by gamma counting; assay type: ADME, organism-based; conditions: in vivo, 1 h; how it was run: as §1
Lung [4] = test: Biodistribution in ddY mouse lung at 0.1 to 0.4 uCi, iv after 60 mins by gamma counting; assay type: ADME, organism-based; conditions: in vivo, 1 h; how it was run: as §1
Spleen [5] = test: Biodistribution in ddY mouse spleen at 0.1 to 0.4 uCi, iv after 60 mins by gamma counting; assay type: ADME, organism-based; conditions: in vivo, 1 h; how it was run: as §1
Intestine [6] = test: Biodistribution in ddY mouse intestine at 0.1 to 0.4 uCi, iv after 60 mins by gamma counting; assay type: ADME, organism-based; conditions: in vivo, 1 h; how it was run: as §1
Kidney [7] = test: Biodistribution in ddY mouse kidney at 0.1 to 0.4 uCi, iv after 60 mins by gamma counting; assay type: ADME, organism-based; conditions: in vivo, 1 h; how it was run: as §1
Liver [8] = test: Biodistribution in ddY mouse liver at 0.1 to 0.4 uCi, iv after 60 mins by gamma counting; assay type: ADME, organism-based; conditions: in vivo, 1 h; how it was run: as §1
Brain [9] = test: Biodistribution in ddY mouse brain at 0.1 to 0.4 uCi, iv after 60 mins by gamma counting; assay type: ADME, organism-based; conditions: in vivo, 1 h; how it was run: as §1
Blood [10] = test: Biodistribution in ddY mouse blood at 0.1 to 0.4 uCi, iv after 60 mins by gamma counting; assay type: ADME, organism-based; conditions: in vivo, 1 h; how it was run: as §1
Heart [11] = test: Biodistribution in ddY mouse heart at 0.1 to 0.4 uCi, iv after 30 mins by gamma counting; assay type: ADME, organism-based; conditions: in vivo, 0.5 h; how it was run: as §1
Pancreas [12] = test: Biodistribution in ddY mouse pancreas at 0.1 to 0.4 uCi, iv after 30 mins by gamma counting; assay type: ADME, organism-based; conditions: in vivo, 0.5 h; how it was run: as §1
Stomach [13] = test: Biodistribution in ddY mouse stomach assessed per organ at 0.1 to 0.4 uCi, iv after 30 mins by gamma counting; assay type: ADME, organism-based; conditions: in vivo, 0.5 h; how it was run: as §1
Lung [14] = test: Biodistribution in ddY mouse lung at 0.1 to 0.4 uCi, iv after 30 mins by gamma counting; assay type: ADME, organism-based; conditions: in vivo, 0.5 h; how it was run: as §1
Spleen [15] = test: Biodistribution in ddY mouse spleen at 0.1 to 0.4 uCi, iv after 30 mins by gamma counting; assay type: ADME, organism-based; conditions: in vivo, 0.5 h; how it was run: as §1
Intestine [16] = test: Biodistribution in ddY mouse intestine at 0.1 to 0.4 uCi, iv after 30 mins by gamma counting; assay type: ADME, organism-based; conditions: in vivo, 0.5 h; how it was run: as §1
Kidney [17] = test: Biodistribution in ddY mouse kidney at 0.1 to 0.4 uCi, iv after 30 mins by gamma counting; assay type: ADME, organism-based; conditions: in vivo, 0.5 h; how it was run: as §1
Liver [18] = test: Biodistribution in ddY mouse liver at 0.1 to 0.4 uCi, iv after 30 mins by gamma counting; assay type: ADME, organism-based; conditions: in vivo, 0.5 h; how it was run: as §1
Brain [19] = test: Biodistribution in ddY mouse brain at 0.1 to 0.4 uCi, iv after 30 mins by gamma counting; assay type: ADME, organism-based; conditions: in vivo, 0.5 h; how it was run: as §1
Blood [20] = test: Biodistribution in ddY mouse blood at 0.1 to 0.4 uCi, iv after 30 mins by gamma counting; assay type: ADME, organism-based; conditions: in vivo, 0.5 h; how it was run: as §1
Heart [21] = test: Biodistribution in ddY mouse heart at 0.1 to 0.4 uCi, iv after 10 mins by gamma counting; assay type: ADME, organism-based; conditions: in vivo; how it was run: as §1
Pancreas [22] = test: Biodistribution in ddY mouse pancreas at 0.1 to 0.4 uCi, iv after 10 mins by gamma counting; assay type: ADME, organism-based; conditions: in vivo; how it was run: as §1
Stomach [23] = test: Biodistribution in ddY mouse stomach assessed per organ at 0.1 to 0.4 uCi, iv after 10 mins by gamma counting; assay type: ADME, organism-based; conditions: in vivo; how it was run: as §1
Lung [24] = test: Biodistribution in ddY mouse lung at 0.1 to 0.4 uCi, iv after 10 mins by gamma counting; assay type: ADME, organism-based; conditions: in vivo; how it was run: as §1
Spleen [25] = test: Biodistribution in ddY mouse spleen at 0.1 to 0.4 uCi, iv after 10 mins by gamma counting; assay type: ADME, organism-based; conditions: in vivo; how it was run: as §1
Intestine [26] = test: Biodistribution in ddY mouse intestine at 0.1 to 0.4 uCi, iv after 10 mins by gamma counting; assay type: ADME, organism-based; conditions: in vivo; how it was run: as §1
Liver [27] = test: Biodistribution in ddY mouse liver at 0.1 to 0.4 uCi, iv after 10 mins by gamma counting; assay type: ADME, organism-based; conditions: in vivo; how it was run: as §1
Kidney [28] = test: Biodistribution in ddY mouse kidney at 0.1 to 0.4 uCi, iv after 10 mins by gamma counting; assay type: ADME, organism-based; conditions: in vivo; how it was run: as §1
Brain [29] = test: Biodistribution in ddY mouse brain at 0.1 to 0.4 uCi, iv after 10 mins by gamma counting; assay type: ADME, organism-based; conditions: in vivo; how it was run: as §1
Blood [30] = test: Biodistribution in ddY mouse blood at 0.1 to 0.4 uCi, iv after 10 mins by gamma counting; assay type: ADME, organism-based; conditions: in vivo; how it was run: as §1
Pancreas [31] = test: Biodistribution in ddY mouse pancreas at 0.1 to 0.4 uCi, iv after 2 mins by gamma counting; assay type: ADME, organism-based; conditions: in vivo; how it was run: as §1
Heart [32] = test: Biodistribution in ddY mouse heart at 0.1 to 0.4 uCi, iv after 2 mins by gamma counting; assay type: ADME, organism-based; conditions: in vivo; how it was run: as §1
Stomach [33] = test: Biodistribution in ddY mouse stomach assessed per organ at 0.1 to 0.4 uCi, iv after 2 mins by gamma counting; assay type: ADME, organism-based; conditions: in vivo; how it was run: as §1
Lung [34] = test: Biodistribution in ddY mouse lung at 0.1 to 0.4 uCi, iv after 2 mins by gamma counting; assay type: ADME, organism-based; conditions: in vivo; how it was run: as §1
Intestine [35] = test: Biodistribution in ddY mouse intestine at 0.1 to 0.4 uCi, iv after 2 mins by gamma counting; assay type: ADME, organism-based; conditions: in vivo; how it was run: as §1
Spleen [36] = test: Biodistribution in ddY mouse spleen at 0.1 to 0.4 uCi, iv after 2 mins by gamma counting; assay type: ADME, organism-based; conditions: in vivo; how it was run: as §1
Kidney [37] = test: Biodistribution in ddY mouse kidney at 0.1 to 0.4 uCi, iv after 2 mins by gamma counting; assay type: ADME, organism-based; conditions: in vivo; how it was run: as §1
Liver [38] = test: Biodistribution in ddY mouse liver at 0.1 to 0.4 uCi, iv after 2 mins by gamma counting; assay type: ADME, organism-based; conditions: in vivo; how it was run: as §1
Blood [39] = test: Biodistribution in ddY mouse blood at 0.1 to 0.4 uCi, iv after 2 mins by gamma counting; assay type: ADME, organism-based; conditions: in vivo; how it was run: as §1
Brain [40] = test: Biodistribution in ddY mouse brain at 0.1 to 0.4 uCi, iv after 2 mins by gamma counting; assay type: ADME, organism-based; conditions: in vivo; how it was run: as §1
[41] = n-octanol-sodium phosphate buffer partition co-efficient, log D of the compound at pH 7.4 by shake flask method; assay type: physicochemical
How it was run: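 Shake-flask partition between n-octanol and sodium phosphate buffer, pH 7.4, shaken 10 min at room temperature, then centrifuged. Weighed 0.5 mL samples of each layer counted. log D from the ratio of cpm per gram of octanol to cpm per gram of buffer; n = 3.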

[42] = target: Amyloid-beta precursor protein (Homo sapiens, UniProt P05067); test: Displacement of [125I]IMPY from amyloid beta (1 to 42) (unknown origin) after 3 hrs by gamma counting
Amyloid-beta precursor protein, sequence (P05067 whole entry): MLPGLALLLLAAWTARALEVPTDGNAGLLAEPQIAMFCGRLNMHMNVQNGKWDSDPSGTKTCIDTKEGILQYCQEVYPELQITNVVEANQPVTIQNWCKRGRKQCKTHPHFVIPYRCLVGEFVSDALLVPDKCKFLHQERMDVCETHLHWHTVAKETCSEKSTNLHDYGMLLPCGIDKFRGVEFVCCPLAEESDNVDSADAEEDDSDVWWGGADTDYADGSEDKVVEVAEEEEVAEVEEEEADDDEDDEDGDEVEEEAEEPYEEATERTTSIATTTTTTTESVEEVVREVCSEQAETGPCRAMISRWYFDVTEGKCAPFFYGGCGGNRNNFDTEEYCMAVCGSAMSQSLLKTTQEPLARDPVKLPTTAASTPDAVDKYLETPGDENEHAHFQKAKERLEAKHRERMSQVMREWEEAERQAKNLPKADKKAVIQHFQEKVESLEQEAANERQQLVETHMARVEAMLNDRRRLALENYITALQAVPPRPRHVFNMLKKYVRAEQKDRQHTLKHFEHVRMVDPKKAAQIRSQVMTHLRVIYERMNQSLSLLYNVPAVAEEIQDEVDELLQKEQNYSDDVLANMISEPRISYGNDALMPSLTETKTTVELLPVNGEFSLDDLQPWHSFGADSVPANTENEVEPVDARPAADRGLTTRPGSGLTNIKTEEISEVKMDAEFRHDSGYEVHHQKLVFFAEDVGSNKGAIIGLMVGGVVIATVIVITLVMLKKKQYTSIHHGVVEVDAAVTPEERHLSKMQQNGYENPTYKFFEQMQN
How it was run: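 Filtered through GF/B filters and bound radioactivity gamma-counted. IC50 from displacement curves of three independent experiments; Ki calculated with the Cheng–Prusoff equation.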

COc1c2ccc([125I])cc2nc2ccc(N(C)C)cc12
Drug uptake (Heart [1]): 2.38 % ID/g
Drug uptake (Pancreas [2]): 1.14 % ID/g
Drug uptake (Stomach [3]): 4.33 %ID
Drug uptake (Lung [4]): 3.87 % ID/g
Drug uptake (Spleen [5]): 2.43 % ID/g
Drug uptake (Intestine [6]): 11.2 % ID/g
Drug uptake (Kidney [7]): 4.81 % ID/g
Drug uptake (Liver [8]): 10.79 % ID/g
Drug uptake (Brain [9]): 0.71 % ID/g
Drug uptake (Blood [10]): 5.17 % ID/g
Drug uptake (Heart [11]): 4.09 % ID/g
Drug uptake (Pancreas [12]): 2.29 % ID/g
Drug uptake (Stomach [13]): 4.2 %ID
Drug uptake (Lung [14]): 6.67 % ID/g
Drug uptake (Spleen [15]): 5.4 % ID/g
Drug uptake (Intestine [16]): 17.49 % ID/g
Drug uptake (Kidney [17]): 10.72 % ID/g
Drug uptake (Liver [18]): 18.54 % ID/g
Drug uptake (Brain [19]): 1.6 % ID/g
Drug uptake (Blood [20]): 6.52 % ID/g
Drug uptake (Heart [21]): 3.78 % ID/g
Drug uptake (Pancreas [22]): 2.47 % ID/g
Drug uptake (Stomach [23]): 5.1 %ID
Drug uptake (Lung [24]): 6.66 % ID/g
Drug uptake (Spleen [25]): 4.07 % ID/g
Drug uptake (Intestine [26]): 14.19 % ID/g
Drug uptake (Liver [27]): 20.71 % ID/g
Drug uptake (Kidney [28]): 8.99 % ID/g
Drug uptake (Brain [29]): 1.96 % ID/g
Drug uptake (Blood [30]): 7 % ID/g
Drug uptake (Pancreas [31]): 4.11 % ID/g
Drug uptake (Heart [32]): 5.83 % ID/g
Drug uptake (Stomach [33]): 1.83 %ID
Drug uptake (Lung [34]): 7.17 % ID/g
Drug uptake (Intestine [35]): 1.86 % ID/g
Drug uptake (Spleen [36]): 5.09 % ID/g
Drug uptake (Kidney [37]): 10.94 % ID/g
Drug uptake (Liver [38]): 20.78 % ID/g
Drug uptake (Blood [39]): 8.34 % ID/g
Drug uptake (Brain [40]): 2.09 % ID/g
logD [41]: 1.81

COc1ccc2nc3cc(I)ccc3c(OC)c2c1
Ki [42]: 28.9 nM

CNc1c2ccc(I)cc2nc2ccc(OC)cc12
Ki [42]: 13.8 nM

COc1c2ccc(I)cc2nc2ccc(N(C)C)cc12
Ki [42]: 30 nM
